Reference: ChEMBL document CHEMBL4138150, “Quinoline derivatives bearing pyrazole moiety: Synthesis and biological evaluation as possible antibacterial and antifungal agents” (2018)
In brackets after ≈: the same amount, converted by molar mass.

Legend:
[1] = system: Aspergillus fumigatus; test: Antimicrobial activity against Aspergillus fumigatus RCMB 02564 after 72 hrs by macro-tube dilution technique; assay type: functional; conditions: RCMB 02564, 72 h
Procedure, shortened: (§1)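 Twofold macro-tube dilution following NCCLS guidance, run in malt extract broth. 10 mg compound in 2.0 mL DMSO in tube 1 was serially diluted 1:1 through tube 14 into 1.0 mL broth; tube 15 was the control. Culture was suspended to turbidity in 5.0 mL broth, 0.2 mL was diluted into 40 mL, and 1.0 mL was added per tube. Incubation was 72 h at 30 °C. MIC was the lowest concentration with no growth.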

[2] = system: Aspergillus clavatus; test: Potency index, ratio of Amphotericin B IC50 to compound IC50 for Aspergillus clavatus RCMB 02593; assay type: functional
[3] = system: Candida albicans; test: Antimicrobial activity against Candida albicans RCMB 05035 assessed as diameter of zone inhibition at 5 mg/ml after 72 hrs by agar well diffusion assay; assay type: functional; conditions: RCMB 05035, 72 h, read-out: DIZ
Procedure, shortened: (§2)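 Fungi (1 x10^6 CFU/mL, 100 µL) were spread on Sabouraud dextrose agar. 10 mm wells were loaded with 100 µL of test solution at 5 mg/mL in DMSO, or amphotericin B standard at 1 mg/mL. A DMSO negative control was included. Plates were incubated 72 h at 28 °C. Inhibition zone diameter (mm) was recorded as the average of triplicate runs.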

[4] = system: Klebsiella pneumoniae; test: Antimicrobial activity against Klebsiella pneumoniae RCMB 010093 after overnight incubation by macro-tube dilution technique; assay type: functional
Procedure, shortened: (§3)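 Macro-tube twofold dilution following NCCLS guidance, run in nutrient broth. The first tube held 10 mg compound in 2.0 mL DMSO and was serially halved 1:1 into 1.0 mL broth through tube 14; tube 15 was the control. The inoculum was suspended to turbidity in 5.0 mL broth, 0.2 mL was diluted into 40 mL, and 1.0 mL was added per tube. Tubes were incubated overnight at 37 °C. MIC was the lowest concentration with no growth.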

[5] = system: Shigella flexneri; test: Antimicrobial activity against Shigella flexneri RCMB 0100542 assessed as diameter of zone inhibition at 5 mg/ml after 24 hrs by agar well diffusion assay; assay type: functional; conditions: RCMB 0100542, 24 h, read-out: DIZ
Procedure, shortened: (§4)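 Agar well diffusion: 100 µL of 1 x10^8 CFU/mL bacteria was spread on nutrient agar. 10 mm wells received 100 µL of compound at 5 mg/mL in DMSO, or ampicillin or gentamycin standards at 1 mg/mL. DMSO served as negative control. Plates were incubated 24 h at 37 °C. Inhibition zone diameter (mm) was measured as the mean of triplicates.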

[6] = system: Proteus vulgaris; test: Antimicrobial activity against Proteus vulgaris RCMB 010085 assessed as diameter of zone inhibition at 5 mg/ml after 24 hrs by agar well diffusion assay; assay type: functional; conditions: RCMB 010085, 24 h, read-out: DIZ; procedure, shortened: as §4
[7] = system: Klebsiella pneumoniae; test: Antimicrobial activity against Klebsiella pneumoniae RCMB 010093 assessed as diameter of zone inhibition at 5 mg/ml after 24 hrs by agar well diffusion assay; assay type: functional; conditions: RCMB 010093, 24 h, read-out: DIZ; procedure, shortened: as §4
[8] = system: Bacillus subtilis; test: Antimicrobial activity against Bacillus subtilis RCMB 010063 assessed as diameter of zone inhibition at 5 mg/ml after 24 hrs by agar well diffusion assay; assay type: functional; conditions: RCMB 010063, 24 h, read-out: DIZ; procedure, shortened: as §4
[9] = system: Staphylococcus epidermidis; test: Antimicrobial activity against Staphylococcus epidermidis RCMB 010024 assessed as diameter of zone inhibition at 5 mg/ml after 24 hrs by agar well diffusion assay; assay type: functional; conditions: RCMB 010024, 24 h, read-out: DIZ; procedure, shortened: as §4
[10] = system: Shigella flexneri; test: Potency index, ratio of Gentamycin IC50 to compound IC50 for Shigella flexneri RCMB 0100542; assay type: functional
[11] = system: Staphylococcus epidermidis; test: Antimicrobial activity against Staphylococcus epidermidis RCMB 010024 after overnight incubation by macro-tube dilution technique; assay type: functional; procedure, shortened: as §3
[12] = system: Aspergillus clavatus; test: Antimicrobial activity against Aspergillus clavatus RCMB 02593 after 72 hrs by macro-tube dilution technique; assay type: functional; conditions: RCMB 02593, 72 h; procedure, shortened: as §1
[13] = system: Staphylococcus aureus; test: Antimicrobial activity against Staphylococcus aureus RCMB 010027 after overnight incubation by macro-tube dilution technique; assay type: functional; procedure, shortened: as §3
[14] = system: Proteus vulgaris; test: Potency index, ratio of Gentamycin IC50 to compound IC50 for Proteus vulgaris RCMB 010085; assay type: functional
[15] = system: Aspergillus clavatus; test: Antimicrobial activity against Aspergillus clavatus RCMB 02593 assessed as diameter of zone inhibition at 5 mg/ml after 72 hrs by agar well diffusion assay; assay type: functional; conditions: RCMB 02593, 72 h, read-out: DIZ; procedure, shortened: as §2
[16] = system: Shigella flexneri; test: Antimicrobial activity against Shigella flexneri RCMB 0100542 after overnight incubation by macro-tube dilution technique; assay type: functional; procedure, shortened: as §3
[17] = system: Candida albicans; test: Potency index, ratio of Amphotericin B IC50 to compound IC50 for Candida albicans RCMB 05035; assay type: functional
[18] = system: Proteus vulgaris; test: Antimicrobial activity against Proteus vulgaris RCMB 010085 after overnight incubation by macro-tube dilution technique; assay type: functional; procedure, shortened: as §3
[19] = system: Bacillus subtilis; test: Antimicrobial activity against Bacillus subtilis RCMB 010063 after overnight incubation by macro-tube dilution technique; assay type: functional; procedure, shortened: as §3
[20] = system: Staphylococcus aureus; test: Antimicrobial activity against Staphylococcus aureus RCMB 010027 assessed as diameter of zone inhibition at 5 mg/ml after 24 hrs by agar well diffusion assay; assay type: functional; conditions: RCMB 010027, 24 h, read-out: DIZ; procedure, shortened: as §4
[21] = system: Candida albicans; test: Antimicrobial activity against Candida albicans RCMB 05035 after 72 hrs by macro-tube dilution technique; assay type: functional; conditions: RCMB 05035, 72 h; procedure, shortened: as §1
[22] = system: Aspergillus fumigatus; test: Antimicrobial activity against Aspergillus fumigatus RCMB 02564 assessed as diameter of zone inhibition at 5 mg/ml after 72 hrs by agar well diffusion assay; assay type: functional; conditions: RCMB 02564, 72 h, read-out: DIZ; procedure, shortened: as §2
[23] = system: Candida albicans; test: Antimicrobial activity against Candida albicans RCMB 05035 assessed as diameter of zone inhibition at 1 mg/ml after 72 hrs by agar well diffusion assay; assay type: functional; conditions: RCMB 05035, 72 h, read-out: DIZ
[24] = system: Aspergillus fumigatus; test: Antimicrobial activity against Aspergillus fumigatus RCMB 02564 assessed as diameter of zone inhibition at 1 mg/ml after 72 hrs by agar well diffusion assay; assay type: functional; conditions: RCMB 02564, 72 h, read-out: DIZ
[25] = system: Aspergillus clavatus; test: Antimicrobial activity against Aspergillus clavatus RCMB 02593 assessed as diameter of zone inhibition at 1 mg/ml after 72 hrs by agar well diffusion assay; assay type: functional; conditions: RCMB 02593, 72 h, read-out: DIZ
[26] = system: Staphylococcus epidermidis; test: Antimicrobial activity against Staphylococcus epidermidis RCMB 010024 assessed as diameter of zone inhibition at 1 mg/ml after 24 hrs by agar well diffusion assay; assay type: functional; conditions: RCMB 010024, 24 h, read-out: DIZ
[27] = system: Bacillus subtilis; test: Antimicrobial activity against Bacillus subtilis RCMB 010063 assessed as diameter of zone inhibition at 1 mg/ml after 24 hrs by agar well diffusion assay; assay type: functional; conditions: RCMB 010063, 24 h, read-out: DIZ
[28] = system: Staphylococcus aureus; test: Antimicrobial activity against Staphylococcus aureus RCMB 010027 assessed as diameter of zone inhibition at 1 mg/ml after 24 hrs by agar well diffusion assay; assay type: functional; conditions: RCMB 010027, 24 h, read-out: DIZ
[29] = system: Staphylococcus epidermidis; test: Potency index, ratio of Amphotericin B IC50 to compound IC50 for Staphylococcus epidermidis RCMB 010024; assay type: functional
[30] = system: Proteus vulgaris; test: Antimicrobial activity against Proteus vulgaris RCMB 010085 assessed as diameter of zone inhibition at 1 mg/ml after 24 hrs by agar well diffusion assay; assay type: functional, organism-based
Procedure, shortened: (§5)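 Agar well diffusion on nutrient agar spread with 100 µL of bacterial suspension at 1 x10^8 CFU/mL. Wells 10 mm wide were loaded with 100 µL of solution: test compounds at 5 mg/mL in DMSO, ampicillin or gentamycin standards at 1 mg/mL, DMSO negative control. Plates were incubated 24 h at 37 °C, and inhibition zone diameter (mm) was averaged over triplicates.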

[31] = system: Shigella flexneri; test: Antimicrobial activity against Shigella flexneri RCMB 0100542 assessed as diameter of zone inhibition at 1 mg/ml after 24 hrs by agar well diffusion assay; assay type: functional, organism-based; procedure, shortened: as §5
[32] = system: Klebsiella pneumoniae; test: Antimicrobial activity against Klebsiella pneumoniae RCMB 010093 assessed as diameter of zone inhibition at 1 mg/ml after 24 hrs by agar well diffusion assay; assay type: functional, organism-based; procedure, shortened: as §5

Row | Compound | MIC [1] [µg/mL] | zone of inhibition at 5000 µg/mL [3] [mm] | MIC [4] [µg/mL] | zone of inhibition at 5000 µg/mL [5] [mm] | zone of inhibition at 5000 µg/mL [6] [mm] | zone of inhibition at 5000 µg/mL [7] [mm] | zone of inhibition at 5000 µg/mL [8] [mm] | zone of inhibition at 5000 µg/mL [9] [mm] | MIC [11] [µg/mL] | MIC [12] [µg/mL] | MIC [13] [µg/mL] | zone of inhibition at 5000 µg/mL [15] [mm] | MIC [16] [µg/mL] | MIC [18] [µg/mL] | MIC [19] [µg/mL] | zone of inhibition at 5000 µg/mL [20] [mm] | MIC [21] [µg/mL] | zone of inhibition at 5000 µg/mL [22] [mm] | further results
1 | N#Cc1c(-c2ccc(Cl)cc2Cl)nn(-c2ccc3ccccc3n2)c1N | 0.98 (≈ 2.58 µM) | 24.8 | 0.49 (≈ 1.29 µM) | 23.2 | 20.6 | 21.6 | 25.8 | 22.3 | 0.49 (≈ 1.29 µM) | 0.49 (≈ 1.29 µM) | 0.49 (≈ 1.29 µM) | 22.3 | 0.12 (≈ 0.316 µM) | 0.98 (≈ 2.58 µM) | 0.12 (≈ 0.316 µM) | 21.6 | 0.12 (≈ 0.316 µM) | 20.9 | Ratio [2]: 4; Ratio [10]: 4; Ratio [14]: 2; Ratio [17]: 4
2 | C[C@@H]1[C@H](O)[C@@H](C)/C=C/C=C/C=C/C=C/C=C/C=C/C=C/[C@H](O[C@@H]2O[C@H](C)[C@@H](O)[C@H](N)[C@@H]2O)C[C@@H]2O[C@](O)(C[C@@H](O)C[C@@H](O)[C@H](O)CC[C@@H](O)C[C@@H](O)CC(=O)O[C@H]1C)C[C@H](O)[C@H]2C(=O)O [AMPHOTERICIN B] | 0.97 (≈ 1.05 µM) | – | – | – | – | – | – | – | – | 1.95 (≈ 2.11 µM) | – | – | – | – | – | – | 0.48 (≈ 0.519 µM) | – | zone of inhibition at 1000 µg/mL [23]: 26.4 mm; zone of inhibition at 1000 µg/mL [24]: 23.7 mm; zone of inhibition at 1000 µg/mL [25]: 21.9 mm
3 | CC1(C)S[C@@H]2[C@H](NC(=O)[C@H](N)c3ccccc3)C(=O)N2[C@H]1C(=O)O [AMPICILLIN] | – | – | – | – | – | – | – | – | 0.48 (≈ 1.37 µM) | – | 0.06 (≈ 0.172 µM) | – | – | – | 0.007 (≈ 0.02 µM) | – | – | – | zone of inhibition at 1000 µg/mL [26]: 25.4 mm; zone of inhibition at 1000 µg/mL [27]: 34.6 mm; zone of inhibition at 1000 µg/mL [28]: 28.9 mm
4 | COc1ccc(C2CC(c3ccc(Oc4ccc5ccccc5n4)cc3)=NN2c2ccccc2)cc1 (centres undefined) | 1.95 (≈ 4.14 µM) | 23.5 | 3.9 (≈ 8.27 µM) | 23.3 | 24.5 | 26.1 | 28.7 | 26.2 | 0.24 (≈ 0.509 µM) | 3.9 (≈ 8.27 µM) | 0.24 (≈ 0.509 µM) | 22.9 | 0.48 (≈ 1.02 µM) | 9.9 (≈ 21 µM) | 0.06 (≈ 0.127 µM) | 29 | 0.48 (≈ 1.02 µM) | 23.5 | Ratio [29]: 2
5 | GENTAMICIN | – | – | 0.24 | – | – | – | – | – | – | – | – | – | 0.48 | 1.95 | – | – | – | – | inhibition zone (IZ) [30]: 23.4 mm; inhibition zone (IZ) [31]: 24.8 mm; inhibition zone (IZ) [32]: 26.3 mm
